In ChEMBL document CHEMBL4196178, “Structure-Based Drug Design of Potent Pyrazole Derivatives against Rhinovirus Replication” (J Med Chem, 2018):
The source made the active and inactive calls. The calls are words filed in the database; no cut-off is given here.

Key:
[1] = Cytotoxicity against human HeLa Rh cells assessed as reduction in cell viability after 3 days by MTS assay; type: cell-based
[2] = biological target: T1, VP1 capsid protein (Human rhinovirus sp.) (UniProt Q7T664); test: Inhibition of Rhinovirus B14 capsid infected in human HeLa Rh cells assessed as number of wells with full cytopathic effect at EC50 concentration after 4th passage measured after 3 days by MTS assay relative to control; type: cell-based; set-up: scale not given: the % may be the effect or the level left
T1 sequence (whole entry): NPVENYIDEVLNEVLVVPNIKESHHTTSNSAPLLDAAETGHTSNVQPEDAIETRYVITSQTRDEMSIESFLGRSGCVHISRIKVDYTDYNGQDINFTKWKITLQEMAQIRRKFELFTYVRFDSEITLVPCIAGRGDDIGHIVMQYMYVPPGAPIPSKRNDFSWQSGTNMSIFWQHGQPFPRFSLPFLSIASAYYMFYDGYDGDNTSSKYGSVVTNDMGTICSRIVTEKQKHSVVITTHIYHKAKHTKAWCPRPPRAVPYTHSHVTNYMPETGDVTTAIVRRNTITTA
How it was run: (§1)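 Confluent HeLa cells were infected with wild-type RV-B14 with compound present at 1x, 2x or 4x in vitro EC₅₀, n=4 wells. Supernatant was diluted 1:10 onto fresh HeLa cells with compound, for four passages. Value is percentage of wells with full CPE.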

[3] = biological target: T1, VP1 capsid protein (Human rhinovirus sp.); test: Inhibition of Rhinovirus B14 capsid infected in human HeLa Rh cells assessed as number of wells with full cytopathic effect at 4 times EC50 concentration after 3rd passage measured after 3 days by MTS assay relative to control; type: cell-based; set-up: scale not given: the % may be the effect or the level left; how it was run: as §1
[4] = biological target: T1, VP1 capsid protein (Human rhinovirus sp.); test: Inhibition of Rhinovirus B14 capsid infected in human HeLa Rh cells assessed as number of wells with full cytopathic effect at EC50 concentration after 1st passage measured after 3 days by MTS assay relative to control; type: cell-based; set-up: scale not given: the % may be the effect or the level left; how it was run: as §1
[5] = tested on: rhinovirus B14; test: Antiviral activity against Rhinovirus B14 infected in human HeLa Rh cells assessed as reduction in viral replication at 1 uM administered at >= 2 hrs post infection measured after 8 hrs post infection by RT-qPCR analysis; type: functional, organism-based
How it was run: (§2)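 HeLa Rh cells adhered overnight, then given 1 µM compound 2 h before, at, or 2, 4 or 6 h after RV-B14 infection. Untreated infected cells served as controls. Cells lysed at 8 h post-infection, DNases heat-inactivated at 75 °C for 15 min. Intracellular viral RNA measured by SYBR one-step qRT-PCR against a gBlock standard series, reported as genome equivalents per sample.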

[6] = tested on: rhinovirus B14; test: Inhibition of Rhinovirus B14 capsid infected in human HeLa Rh cells assessed as number of wells with full cytopathic effect at 4 times EC50 concentration after 2nd passage measured after 3 days by MTS assay relative to control; type: functional; set-up: scale not given: the % may be the effect or the level left; how it was run: as §1
[7] = biological target: T1, VP1 capsid protein (Human rhinovirus sp.); test: Inhibition of capsid of VP1 A150V mutant harboring Rhinovirus B14 assessed as reduction of virus induced cytopathic effect at 4 times EC50 concentration after 4th passage measured after 3 days by MTS assay
[8] = biological target: T1, VP1 capsid protein (Human rhinovirus sp.); test: Inhibition of Rhinovirus B14 capsid infected in human HeLa Rh cells assessed as number of wells with full cytopathic effect at 4 times EC50 concentration after 1st passage measured after 3 days by MTS assay relative to control; type: cell-based; set-up: scale not given: the % may be the effect or the level left; how it was run: as §1
[9] = tested on: rhinovirus B14; test: Antiviral activity against Rhinovirus B14 infected in human HeLa Rh cells assessed as reduction in viral replication at 1 uM administered at the time of infection measured after 8 hrs post infection by RT-qPCR analysis; type: functional, organism-based; how it was run: as §2
[10] = biological target: T1, VP1 capsid protein (Human rhinovirus sp.); test: Inhibition of capsid of VP1 V191E mutant harboring Rhinovirus B14 assessed as reduction of virus induced cytopathic effect at 2 times EC50 concentration after 4th passage measured after 3 days by MTS assay
[11] = biological target: T1, VP1 capsid protein (Human rhinovirus sp.); test: Inhibition of Rhinovirus B14 capsid infected in human HeLa Rh cells assessed as number of wells with full cytopathic effect at 2 times EC50 concentration after 2nd passage measured after 3 days by MTS assay relative to control; type: cell-based; set-up: scale not given: the % may be the effect or the level left; how it was run: as §1
[12] = biological target: T1, VP1 capsid protein (Human rhinovirus sp.); test: Inhibition of Rhinovirus B14 capsid infected in human HeLa Rh cells assessed as number of wells with full cytopathic effect at 4 times EC50 concentration after 4th passage measured after 3 days by MTS assay relative to control; type: cell-based; set-up: scale not given: the % may be the effect or the level left; how it was run: as §1
[13] = biological target: T1, VP1 capsid protein (Human rhinovirus sp.); test: Inhibition of Rhinovirus B14 capsid infected in human HeLa Rh cells assessed as number of wells with full cytopathic effect at EC50 concentration after 3rd passage measured after 3 days by MTS assay relative to control; type: cell-based; set-up: scale not given: the % may be the effect or the level left; how it was run: as §1
[14] = Selectivity index, ratio of CC50 for human HeLa Rh cells to EC50 for Rhinovirus B14 capsid infected in human HeLa Rh cells; type: toxicity, cell-based; conditions: read-out: Ratio CC50/EC50
How it was run: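 SI = CC₅₀/EC₅₀ for RV-B14 in HeLa Rh cells, both from the same 3-day 35 °C MTS CPE assay. CC₅₀ was obtained by light-microscope scoring of compound-treated uninfected cells, and EC₅₀ from MTS dose-response. Both values were derived by logarithmic interpolation and reported as median ± median absolute deviation.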

[15] = biological target: T1, VP1 capsid protein (Human rhinovirus sp.); test: Inhibition of Rhinovirus B14 capsid infected in human HeLa Rh cells assessed as number of wells with full cytopathic effect at EC50 concentration after 2nd passage measured after 3 days by MTS assay relative to control; type: cell-based; set-up: scale not given: the % may be the effect or the level left; how it was run: as §1
[16] = biological target: T1, VP1 capsid protein (Human rhinovirus sp.); test: Inhibition of Rhinovirus B14 capsid infected in human HeLa Rh cells assessed as number of wells with full cytopathic effect at 2 times EC50 concentration after 1st passage measured after 3 days by MTS assay relative to control; type: cell-based; set-up: scale not given: the % may be the effect or the level left; how it was run: as §1
[17] = biological target: T1, VP1 capsid protein (Human rhinovirus sp.); test: Inhibition of capsid of VP1 C199W mutant harboring Rhinovirus B14 assessed as reduction of virus induced cytopathic effect at 1 times EC50 concentration after 4th passage measured after 3 days by MTS assay
[18] = biological target: T1, VP1 capsid protein (Human rhinovirus sp.); test: Inhibition of Rhinovirus B14 capsid infected in human HeLa Rh cells assessed as reduction in viral replication at 1 uM administered 2 hrs before infection measured after 8 hrs post infection by RT-qPCR analysis; type: cell-based; how it was run: as §2
[19] = biological target: T1, VP1 capsid protein (Human rhinovirus sp.); test: Inhibition of Rhinovirus B14 capsid infected in human HeLa Rh cells assessed as number of wells with full cytopathic effect at 2 times EC50 concentration after 4th passage measured after 3 days by MTS assay relative to control; type: cell-based; set-up: scale not given: the % may be the effect or the level left; how it was run: as §1
[20] = biological target: T1, VP1 capsid protein (Human rhinovirus sp.); test: Inhibition of Rhinovirus B14 capsid infected in human HeLa Rh cells assessed as number of wells with full cytopathic effect at 2 times EC50 concentration after 3rd passage measured after 3 days by MTS assay relative to control; type: cell-based; set-up: scale not given: the % may be the effect or the level left; how it was run: as §1
[21] = biological target: T1, VP1 capsid protein (Human rhinovirus sp.); test: Inhibition of capsid of VP1 A150V mutant harboring Rhinovirus B14 assessed as reduction of virus induced cytopathic effect at 2 times EC50 concentration after 4th passage measured after 3 days by MTS assay
How it was run: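 After four passages of RV-B14 on HeLa cells with compound at 1x, 2x or 4x in vitro EC₅₀ (supernatant transferred 1:10 each passage), virus harvested at passage 4 was sequenced for the VP1 region by Sanger sequencing.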

Cn1cc(-c2ccc(CC(O)c3ccc(-n4cccn4)cc3)c([N+](=O)[O-])c2)cn1 (racemic)
CC50 at 72 h [1]: 247 to 1000 µM
Activity [2]: 50%
Activity [3]: 0%
Activity [4]: 0%
Activity [5]: inactive
Activity [6]: 0%
inhibition [7]: inactive
Activity [8]: 0%
Activity [9]: Active
inhibition [10]: inactive
Activity [11]: 0%
Activity [12]: 0%
Activity [13]: 50%
selectivity ratio [14]: 1240 to 5000
Activity [15]: 0%
Activity [16]: 0%
inhibition [17]: Active
inhibition [18]: Active
Activity [19]: 50%
Activity [20]: 0%
inhibition [21]: Active
